Source: PubChem BioAssay
SR-BI DiI-HDL act: activators of SR-BI mediated DiI-HDL uptake, primary screen, ldlA[mSR-BI] CHO cells, DiI fluorescence; 3 h; 100 = double the neutral-control signal; activation, % at 12.5 µM; 0.096% of 320,000 active;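 active = mean replicate activation of at least 60% and every replicate at or above 60%; inconclusive = mean or all-replicate condition met, but not both; inactive = mean below 60% and not all replicates reaching 60%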;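 note: 0% = median plate neutral-control signal and 100% = twice that signal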
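System: LDL receptor-deficient CHO ldlA cells overexpressing murine SR-BI | Timing: 3 h uptake period with compound, 37 °C | Medium: HEPES-buffered (25 mM, pH 7.4) F12 plus 0.5% BSA | Dosing: Single-point compound dose | Signal: Bottom-read fluorescence, 550/595 nm | Read-out: Retained DiI signal reflecting DiI-HDL uptake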
PKA-R2B activ: activators of PKA-R2B holoenzyme, primary screen, biochemical, fluorescence polarization, Cy5-IP20, human. activation, % at 11.4 µM. 0.079% of 340,000 active. PKA-R2B holoenzyme dissociation; R2B truncated from residue 108, S112A mutant; 0% DMSO only, 100% 113 µM cGMP. cAMP-dependent protein kinase catalytic subunit beta (Homo sapiens) + cAMP-dependent …;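 active = activation above a cutoff set at the mean over all compounds plus 3 SD, cut at about 18% in these data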;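 note: higher means more holoenzyme dissociation and a rise in polarization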
SR-BI HDL uptake: inhibitors of SR-BI mediated HDL lipid uptake, primary screen, ldlA[mSR-BI] cells, fluorescence, single point. inhibition, % at 12.5 µM. 0.96% of 320,000 active. ldlA[mSR-BI] CHO cells, DiI-HDL uptake fluorescence, 3 h. Scavenger receptor class B member 1 (Mus musculus), Q61009;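 active = mean replicate inhibition of at least 70% and a set share of replicates each scoring 70 or more; inconclusive = meets just one of the two criteria; inactive = fails both criteria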;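 note: 0% = median of neutral control wells and 100% = median of positive control wells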
Target sequence (Q61009 whole entry, looked up): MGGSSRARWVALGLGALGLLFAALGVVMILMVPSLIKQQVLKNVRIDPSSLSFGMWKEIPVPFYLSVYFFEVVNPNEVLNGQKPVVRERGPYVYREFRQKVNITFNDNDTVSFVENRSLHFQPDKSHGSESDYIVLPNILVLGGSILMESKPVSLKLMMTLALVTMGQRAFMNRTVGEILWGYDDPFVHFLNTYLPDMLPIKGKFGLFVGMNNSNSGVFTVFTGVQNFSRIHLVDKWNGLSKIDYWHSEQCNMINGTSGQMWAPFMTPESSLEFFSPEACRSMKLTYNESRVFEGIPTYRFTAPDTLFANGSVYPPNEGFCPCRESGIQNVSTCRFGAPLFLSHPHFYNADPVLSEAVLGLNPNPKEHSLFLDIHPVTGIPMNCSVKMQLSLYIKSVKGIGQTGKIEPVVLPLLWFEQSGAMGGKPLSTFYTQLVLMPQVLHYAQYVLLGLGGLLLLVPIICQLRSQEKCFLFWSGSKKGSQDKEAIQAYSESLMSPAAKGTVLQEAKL
PKA-R1A activ: activators of PKA-R1A holoenzyme, primary screen, biochemical, fluorescence polarization, Cy5-IP20, bovine R1A, mouse PKAc. cAMP-dependent protein kinase type I-alpha regulatory subunit (Bos taurus) + …. PKA-R1A dissociation; scaled: DMSO 0%, 113 µM cGMP 100%. activation, % at 11.4 µM. 0.083% of 340,000 active;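 active = percent activation above the mean of all tested compounds plus 3 SD, cut at about 19% in these data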;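 note: higher means more PKAc released from R1A so a rise in polarization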
Vif imaging: HIV Vif self-association inhibitors, primary screen, imaging, HEK293T, single point; HEK293T cells, Vif self-association by quenched fluorescence, 24 h; inhibition, % at 7.49 µM; 0.35% of 340,000 active; AID 602346, 2012; in the data active = inhibition above about 50%, passing the limit was not always enough; inconclusive = no clear call, values can overlap the other calls; inactive = below about 31%
An asterisk follows results filed as active; i = inactive; ? = inconclusive; · = no result shown. Compounds with a hit are over-represented: about 1.4% of the library has one in this group of screens.

SMILES	SR-BI DiI-HDL act	PKA-R2B activ	SR-BI HDL uptake	PKA-R1A activ	Vif imaging
CN1CCCC(C)(C(=O)Nc2ccc3scnc3c2)C1 (centres undefined)	·	·	·	·	11.6
Cc1cc(NC(=O)c2ccccc2F)n(-c2nc3ccccc3[nH]2)n1	-76.5	12.3	76.5*	-0.5	6.0
Cc1cc(NC(=O)CSc2nc(C)c(C)c(=O)[nH]2)no1	16.8	-2.0	-16.8	-4.2	-3.3
COCCOC(=O)C1=C(C)NC(=S)NC1c1cccs1 (centres undefined)	-15.3	-1.7	15.3	-12.6	11.0
Cc1cc(NC(=O)C2CCCCC2)n(-c2nc3ccccc3[nH]2)n1	-58.3	-8.4	58.3	-9.7	·
O=C(Nc1ccc(-c2nc3cccnc3s2)cc1)c1ccco1	-54.0	-2.8	54.0	-10.9	1.6
O=C1Nc2ccccc2/C1=N\N=C\C1=C(N2CCOCC2)C(=C\c2ccccc2)/CC1	-127.7	-1.7	127.7*	-6.3	-19.2
Fc1ccc(CCN2CCN=C2Nc2ccccc2)cc1	67.8*	-2.8	-67.8	8.7	3.1
CCOC(=O)c1c(C)[nH]c(C(=O)COC(=O)/C=C/c2ccc(O)c(OC)c2)c1C	-42.0	-16.9	42.0	-20.5	50.0*
C/C(=N\NC(=O)c1c(Cl)c(C)nn1C)c1ccc(NC(=O)COc2ccc(Cl)cc2C)cc1	-71.8	4.4	71.8*	-1.4	1.6
Oc1ccccc1-c1cc(-c2ccc(F)cc2)n[nH]1	-20.9	-8.3	20.9	-11.1	11.1
CCN=c1scc(C)n1/N=C/c1cc(Br)c(O)c(OC)c1	-71.7	0.2	71.7*	-4.9	3.9
CCc1ccc(-c2nc(CCl)cs2)cc1	7.4	6.9	-7.4	-11.3	100.0*
CCCOc1cccc(-c2cc(C(=O)N/N=C/c3ccccn3)c3ccccc3n2)c1	-52.4	-0.5	52.5	-9.4	-15.4
COc1ccccc1N1CCN(C2CCCN(C(=O)c3ccsc3)C2)CC1 (centres undefined)	-3.5	-5.1	3.5	-2.1	8.7
COc1cc(/C=N/NC(N)=S)ccc1OC(=O)c1ccc(C)cc1	-73.7	-2.6	73.7*	-5.1	-0.8
O=C(COc1ccc(/C=N/NS(=O)(=O)c2ccccc2)cc1)NCc1ccccc1	3.7	-2.6	-3.7	-10.3	-9.9
Cc1c(NC(=O)/C(C#N)=C/c2ccc(-c3ccc(Cl)c(Cl)c3)o2)c(=O)n(-c2ccccc2)n1C	-73.7	-5.5	73.8*	3.7	5.5
CC(=O)c1cccc(-c2ccnc3c2CC(C(=O)Nc2ccc(Cl)c(C(F)(F)F)c2)O3)c1 (centres undefined)	·	·	·	·	-6.5
COc1cccc(OCC(=O)NNC(=O)c2ccc3ccccc3c2O)c1	·	-9.5	89.0*	-10.6	12.3
CC(Nc1nc(-c2cccc(Br)c2)cs1)c1nc2cc(Cl)c(N3CCCCC3)cc2n1CCOCCO (centres undefined)	-75.4	-13.2	75.4*	-8.4	·
CCOc1ccccc1/C=N/NC(=O)c1cccc(S(=O)(=O)N(CC)CC)c1	-77.1	-11.7	77.1*	-5.7	-13.4
CCCNC(=O)COc1ccc2c(=O)c(Oc3ccccc3F)coc2c1	3.0	0.9	-3.0	-3.1	-17.0
COc1ccc2nc(N3C(=O)C(O)=C(C(=O)c4ccco4)C3c3ccccc3OC)sc2c1 (centres undefined)	2.9	-5.4	-2.9	-4.0	82.1*
O=[N+]([O-])c1ccc(NC(c2ccccc2)c2ccc3cccnc3c2O)cc1 (centres undefined)	-80.5	3.2	80.5*	-5.2	9.3
SMILES	SR-BI DiI-HDL act	PKA-R2B activ	SR-BI HDL uptake	PKA-R1A activ	Vif imaging
O=S(=O)(c1ccc(Cl)cc1)c1snnc1-c1ccccc1	0.3	-4.5	-0.3	-11.9	93.7*
CC1(C(=O)NCc2cccc3ccccc23)CCN1Cc1cc2ccccc2o1 (centres undefined)	·	·	·	·	-22.2
COc1cc(C(=O)Oc2ccccc2/C=N/NC(=O)c2ccc(Cl)cc2)cc(OC)c1OC	-117.2	0.0	117.2*	-3.3	-2.2
Cc1ccc(NC(=O)c2ccc(N/N=C/c3cccc(O)c3)c([N+](=O)[O-])c2)cc1	-95.3	-0.4	95.3*	-1.5	i
CCc1nnc(NC(=O)CSc2nnc(Cc3cc(=O)[nH]c(=O)[nH]3)n2-c2cccc(OC)c2)s1	12.9	-21.7	-12.9	-4.0	-4.5
COc1ccc(Cl)cc1NC(=O)c1cc(-c2ccccc2O)n[nH]1	-90.4	12.2	90.4*	-3.7	-12.0
Cc1ccc(-c2cc(C(=O)Nc3cc(C)on3)c3ccccc3n2)c(C)c1	-77.6	-6.3	78.2*	-14.1	1.1
CCN(CC)CCNC(=O)c1cc2c(s1)-c1ccccc1SC2	17.2	-10.7	-17.2	-0.6	1.5
COC(=O)Cn1c(=NC(=O)c2cc(OC)cc(OC)c2)sc2cc(OC)ccc21	-62.0	-9.8	62.0	-13.8	2.5
O=C(CCCSCCCC(=O)NN=Cc1ccccc1)NN=Cc1ccccc1	-32.7	-4.7	32.7	-0.5	-8.2
COc1ccc(NC(=O)/C(=C\c2ccncc2)NC(=O)c2ccccc2)cc1	-2.4	-9.4	2.4	0.1	21.8
Cc1ccc(S(=O)(=O)N(C)c2ccc(OCC(=O)Nc3ccc(S(C)(=O)=O)cc3)cc2)cc1	-9.1	-5.3	9.1	0.5	1.0
Cc1ccc(C(=O)N/N=C/c2ccc(OC(=O)c3ccccc3Cl)cc2)cn1	-72.8	-4.0	?	10.2	57.8*
CCOc1ccc2oc(C(=O)N(C)CCc3ccc(OC)c(OC)c3)c(C)c2c1	-35.3	6.9	35.3	-6.0	-2.8
COc1ccc(C(=O)NNC(=O)c2ccc3ccccc3c2O)cc1	-75.5	9.3	75.5*	-2.7	-3.1
Cc1ccc(C)c(-c2cc(C(=O)Nc3cccnc3)c3ccccc3n2)c1	-28.4	-2.2	28.4	6.5	-5.4
Cn1cc(CN2CCc3c([nH]c4ccccc34)C2C(C)(C)C)cn1 (centres undefined)	-2.4	3.1	2.4	-6.8	86.4*
O=C(Nc1nc(-c2ccccc2)cs1)c1cccc([N+](=O)[O-])c1	-51.3	-15.1	51.3	-9.1	-18.2
Cc1ccc(NC(=O)c2ccc(Nc3c([N+](=O)[O-])cc([N+](=O)[O-])cc3[N+](=O)[O-])cc2)cc1	-102.1	10.8	102.1*	-11.1	-4.4
CCCCc1cc(=O)oc2c(C)c(OCC(=O)N3CCCC3)ccc12	-75.8	-4.2	75.8*	-9.3	4.2
O=c1c2c(nc3cc(-c4ccc(F)cc4)[nH]n13)CCC2	42.3	0.2	-42.4	-0.1	0.4
Cc1c(NC(=O)c2cc3nc(-c4ccc(Cl)cc4)cc(C(F)(F)F)n3n2)c(=O)n(-c2ccccc2)n1C	-70.0	4.8	70.0*	8.2	17.1
CCOC(=O)N1CCc2c(sc3nc(SC(C)C)n(N)c(=O)c23)C1	7.2	-8.3	-7.2	-6.0	1.5
